Assay results as given in ChEMBL document CHEMBL1149285, “Identification of novel parasitic cysteine protease inhibitors using virtual screening. 1. The ChemBridge database” (J Med Chem, 2004).
Activity calls are given as the source filed them. The rule behind the calls is not given here.

Assays:
Falcipain 2 = molecular target: T1, Falcipain 2 (Plasmodium falciparum, UniProt Q9N6S8); assay: Inhibition of Plasmodium falciparum recombinant falcipain-2
T1 sequence (Q9N6S8 whole entry): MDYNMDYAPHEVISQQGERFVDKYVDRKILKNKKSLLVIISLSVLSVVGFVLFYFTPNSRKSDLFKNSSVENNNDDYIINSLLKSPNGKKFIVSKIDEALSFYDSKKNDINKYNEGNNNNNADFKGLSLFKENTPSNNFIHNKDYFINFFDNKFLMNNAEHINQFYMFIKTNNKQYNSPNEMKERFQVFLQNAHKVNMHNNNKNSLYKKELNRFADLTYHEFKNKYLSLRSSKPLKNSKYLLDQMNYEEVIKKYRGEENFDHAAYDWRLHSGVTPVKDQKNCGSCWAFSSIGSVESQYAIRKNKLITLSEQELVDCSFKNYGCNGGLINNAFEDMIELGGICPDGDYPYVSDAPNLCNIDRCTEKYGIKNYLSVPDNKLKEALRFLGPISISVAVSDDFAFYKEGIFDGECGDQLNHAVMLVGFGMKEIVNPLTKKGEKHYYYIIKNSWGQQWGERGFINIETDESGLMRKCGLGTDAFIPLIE
How it was run: (§1)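 Equal amounts of recombinant enzyme preincubated 30 min at room temperature with serial inhibitor dilutions from DMSO stocks (DMSO at most 1% in assay) in 100 mM sodium acetate pH 5.5, 10 mM dithiothreitol. Z-Leu-Arg-AMC then added to 25 μM final; fluorescence followed 15 min at room temperature. IC50 taken from percent activity versus concentration plots.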

[1] = molecular target: T2, Cysteine protease falcipain-3 (Plasmodium falciparum, UniProt Q9NBA7); assay: Inhibition of Plasmodium falciparum recombinant falcipain-3; how it was run: as §1
T2 sequence (Q9NBA7 whole entry): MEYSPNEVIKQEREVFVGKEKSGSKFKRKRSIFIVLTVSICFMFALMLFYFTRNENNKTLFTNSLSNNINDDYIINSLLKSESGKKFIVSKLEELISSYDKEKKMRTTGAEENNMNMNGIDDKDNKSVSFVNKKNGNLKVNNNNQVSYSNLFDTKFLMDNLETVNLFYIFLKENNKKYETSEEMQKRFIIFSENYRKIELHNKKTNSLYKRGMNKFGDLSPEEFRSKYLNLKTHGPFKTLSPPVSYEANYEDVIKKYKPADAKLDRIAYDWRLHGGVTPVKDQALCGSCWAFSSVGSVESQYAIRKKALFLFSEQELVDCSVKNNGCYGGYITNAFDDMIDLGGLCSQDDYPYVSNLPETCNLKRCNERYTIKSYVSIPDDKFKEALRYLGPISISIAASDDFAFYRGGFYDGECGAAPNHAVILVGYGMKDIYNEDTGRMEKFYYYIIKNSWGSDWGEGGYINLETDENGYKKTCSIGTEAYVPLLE

Plasmodium falciparum [2] = assay: Antiplasmodial activity against chloroquine-sensitive Plasmodium falciparum D6 after 48 hrs as LDH reporter activity; assay type: functional, organism-based; details: D6, 48 h
How it was run: (§2)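 Asynchronous P. falciparum cultures (2% hematocrit, 2% parasitemia) were exposed to compound dilutions prepared in DMSO. They were incubated 48 h at 37 °C in a humidified chamber under 90% N2, 5% CO2, 5% O2. Growth was read as parasite lactate dehydrogenase activity using Malstat reagent. Medium-only and erythrocyte-only wells were included, with chloroquine and artemisinin as positive and DMSO as negative controls.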

Plasmodium falciparum [3] = assay: Antiplasmodial activity against chloroquine-resistant Plasmodium falciparum W2 as LDH activity after 48 hrs; assay type: functional, organism-based; details: W2, 48 h; how it was run: as §2
Cysteine protease = molecular target: T3, Cysteine protease (Leishmania donovani, UniProt Q95WR6); assay: (§3) Inhibition of Leishmania donovani cysteine protease
T3 sequence (Q95WR6 whole entry): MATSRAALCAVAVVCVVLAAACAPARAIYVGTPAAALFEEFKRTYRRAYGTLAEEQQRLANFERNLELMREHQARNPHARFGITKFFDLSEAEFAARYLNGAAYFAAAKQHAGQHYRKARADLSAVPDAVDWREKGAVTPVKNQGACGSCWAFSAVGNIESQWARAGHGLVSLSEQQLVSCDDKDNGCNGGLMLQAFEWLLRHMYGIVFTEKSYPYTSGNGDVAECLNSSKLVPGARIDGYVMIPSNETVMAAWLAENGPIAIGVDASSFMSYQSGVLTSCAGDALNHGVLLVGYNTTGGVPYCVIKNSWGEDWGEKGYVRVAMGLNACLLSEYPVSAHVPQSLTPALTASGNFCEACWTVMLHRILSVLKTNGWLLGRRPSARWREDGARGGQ

Leishmania donovani = assay: Antileishmanial activity against Leishmania donovani promastigotes after 72 hrs by Alamar blue assay; assay type: functional, organism-based
How it was run: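 L. donovani promastigote culture at 2 × 10⁶ cells/mL given diluted compounds, incubated 72 h at 26 °C; growth read by Alamar blue. Pentamidine and amphotericin B as reference agents; IC50 computed from growth inhibition curve.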

Vero [4] = assay: Cytotoxicity against Vero cells at 23.8 ug/mL by Neutral red assay; assay type: cell-based; details: chlorocebus sabaeus
How it was run: (§4)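 VERO monkey kidney […] exposed to compounds alongside the antiparasitic assays, viability by Neutral Red uptake; highest concentration tested 23.8 μg/mL; IC50 computed from growth inhibition curve.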

Vero [5] = assay: Cytotoxicity against Vero cells by Neutral red assay; assay type: cell-based; details: chlorocebus sabaeus; how it was run: as §4
[6] = molecular target: T4, Cysteine protease (Leishmania donovani) (UniProt Q95WR6); assay: as §3
T4 sequence (whole entry): T3 sequence (Q95WR6 whole entry)

| Compound | IC50 (Falcipain 2) [µM] | IC50 [1] [µM] | EC50 (Plasmodium falciparum [2]) [µM] | EC50 (Plasmodium falciparum [3]) [µM] | IC50 (Cysteine protease) [µM] | Activity (Leishmania donovani) | Activity (Vero [4]) | IC50 (Leishmania donovani) [µM] | IC50 (Vero [5]) [µM] | Activity [6] |
| --- | --- | --- | --- | --- | --- | --- | --- | --- | --- | --- |
| Oc1ccc(/C=N/c2ccc(/N=C/c3ccc(O)cc3O)c(Cl)c2)c(O)c1 | 2.1 | 7.5 | 12.3 | 20.9 | 65.3 | inactive | Non-toxic |  |  |  |
| CC(C)CC(=O)N[C@H](C(=O)N[C@H](C(=O)N[C@@H](CC(C)C)[C@@H](O)CC(=O)N[C@@H](C)C(=O)N[C@@H](CC(C)C)[C@@H](O)CC(=O)O)C(C)C)C(C)C [PEPSTATIN] |  |  |  |  | 0.16 |  |  |  |  |  |
| O=C(CN1C(=O)/C(=N\NC(=O)c2ccncc2)c2ccccc21)Nc1ccccc1 | 40.9 | 62.2 | 56.3 | 59.6 | 62.6 | inactive | Non-toxic |  |  |  |
| Oc1cccc(/C=N\c2cccc3c(/N=C/c4cccc(O)c4O)cccc23)c1O | 4.6 | 5.8 | 6.9 | 6.6 | 113 |  |  | 8.8 | 28.9 |  |
| O=C(Cn1nnc(-c2ccccc2)n1)N/N=C1\C(=O)Nc2ccccc21 | 27.3 | > 50 | 68.5 | 43.2 | 130 | inactive | Non-toxic |  |  |  |
| O=C(O)c1ccccc1N/N=C/c1ccc(/C=N/Nc2ccccc2C(=O)O)cc1 | 1 | 4.9 | 34.8 | 41 | 72 | inactive | Non-toxic |  |  |  |
| Cc1cccc(NC(=O)CCC(=O)N/N=C/c2cc(Cl)ccc2O)c1 | 7.5 | 5.4 | 13.5 | 12.1 |  | inactive | Non-toxic |  |  | inactive |
| Oc1ccc(Nc2nc(-c3cccnc3)cs2)cc1 | 22.5 | > 50 | 52 | 50.1 |  |  | Non-toxic | 11.5 |  | inactive |
| C/C(=N\NS(=O)(=O)c1ccc(C)cc1)c1c(O)c2ccccc2oc1=O | 3.9 | 13.9 | 63.9 | 63.9 |  | inactive | Non-toxic |  |  | inactive |
| CCOP(=O)(CC(=O)NNC(=O)Nc1cccc2ccccc12)OCC | 53.4 | > 50 | 52.7 | 40.9 |  | inactive | Non-toxic |  |  | inactive |
| O=C(Nc1cccc(O)c1)c1cccc(S(=O)(=O)Nc2cccc(O)c2)c1 | > 50 | > 50 | 35.1 | 37.7 |  |  | Non-toxic | 0.3 |  | inactive |
| O=C(CSc1ccc2ccccc2n1)N/N=C/c1ccc(O)cc1O | 63.4 | > 50 | 32.5 | 67.3 |  | inactive | Non-toxic |  |  | inactive |
| Oc1ccc(/C=N/CC/N=C/c2ccc(O)cc2O)c(O)c1 | 20.8 | > 50 | 46.6 | 74.9 |  | inactive | Non-toxic |  |  | inactive |
| O=C(Cc1nnc(NC(=O)c2ccccc2)s1)N/N=C\c1ccc(O)c(O)c1 | 31.1 | > 50 | > 59.9 | > 59.9 |  | inactive | Non-toxic |  |  | inactive |
